Results taken from ChEMBL document CHEMBL1142473, “Antitumor studies. Part 5: Synthesis, antitumor activity, and molecular docking study of 5-(monosubstituted amino)-2-deoxo-2-phenyl-5-deazaflavins” (Bioorg Med Chem, 2008).
Values after ≈ are worked out from the molar mass of the structure shown.

Tests used:
CCRF-HSB-2 = test: Growth inhibition of human CCRF-HSB-2 cells by MTT method; assay type: functional, cell-based
Summary of the method: (§1)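 IC50 taken from the dose-response curve; AraC run alongside as positive control.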

KB = test: Growth inhibition of human KB cells by MTT method; assay type: functional, cell-based; summary of the method: as §1

IC50 (CCRF-HSB-2) [µg/mL] | IC50 (KB) [µg/mL] | SMILES
> 100 | 66.9 (≈ 170 µM) | Cn1c2nc(-c3ccccc3)nc(=O)c-2c(NCc2ccccc2)c2ccccc21
> 100 | 32.9 (≈ 79.4 µM) | CCCCCCCCNc1c2c(=O)nc(-c3ccccc3)nc-2n(C)c2ccccc12
63.3 (≈ 151 µM) | 53.4 (≈ 127 µM) | CCn1c2nc(-c3ccccc3)nc(=O)c-2c(NCCc2ccccc2)c2ccccc21
5.7 (≈ 12.9 µM) | 2 (≈ 4.52 µM) | CCCCCCCCNc1c2c(=O)nc(-c3ccccc3)nc-2n(CC)c2ccc(C)cc12
0.017 (≈ 0.0699 µM) | 0.42 (≈ 1.73 µM) | Nc1ccn([C@@H]2O[C@H](CO)[C@@H](O)[C@@H]2O)c(=O)n1 [CYTARABINE]
8.9 (≈ 23 µM) | 8.6 (≈ 22.3 µM) | CCCCNc1c2c(=O)nc(-c3ccccc3)nc-2n(CC)c2ccc(C)cc12
6.9 (≈ 16.4 µM) | 17.2 (≈ 40.9 µM) | CCn1c2nc(-c3ccccc3)nc(=O)c-2c(NCc2ccccc2)c2cc(C)ccc21
2.1 (≈ 5.64 µM) | 2.7 (≈ 7.25 µM) | CCCCNc1c2c(=O)nc(-c3ccccc3)nc-2n(C)c2ccc(C)cc12
> 100 | > 100 | COC(=O)c1ccccc1Nc1c2c(=O)nc(-c3ccccc3)nc-2n(C)c2ccccc12
0.75 (≈ 1.85 µM) | 1.6 (≈ 3.94 µM) | Cc1ccc(Nc2c3c(=O)nc(-c4ccccc4)nc-3n(C)c3ccccc23)cc1C
6.1 (≈ 15 µM) | 4.7 (≈ 11.6 µM) | CCn1c2nc(-c3ccccc3)nc(=O)c-2c(NCc2ccccc2)c2ccccc21
8.6 (≈ 20.1 µM) | 4.7 (≈ 11 µM) | CCCCCCCCNc1c2c(=O)nc(-c3ccccc3)nc-2n(C)c2ccc(C)cc12
17.7 (≈ 43.5 µM) | 22 (≈ 54.1 µM) | Cn1c2nc(-c3ccccc3)nc(=O)c-2c(NCCc2ccccc2)c2ccccc21
1.1 (≈ 2.8 µM) | 1.8 (≈ 4.59 µM) | Cc1ccc(Nc2c3c(=O)nc(-c4ccccc4)nc-3n(C)c3ccccc23)cc1
8.3 (≈ 22.3 µM) | 7.6 (≈ 20.4 µM) | CCCCNc1c2c(=O)nc(-c3ccccc3)nc-2n(CC)c2ccccc12
> 100 | 18 (≈ 52.3 µM) | CCCNc1c2c(=O)nc(-c3ccccc3)nc-2n(C)c2ccccc12
20.4 (≈ 47.6 µM) | 12 (≈ 28 µM) | CCCCCCCCNc1c2c(=O)nc(-c3ccccc3)nc-2n(CC)c2ccccc12
4.7 (≈ 13.1 µM) | 6.6 (≈ 18.4 µM) | CCCCNc1c2c(=O)nc(-c3ccccc3)nc-2n(C)c2ccccc12
